In ChEMBL document CHEMBL4152328, “Design, synthesis, in vitro and in silico evaluation of a new series of oxadiazole-based anticancer agents as potential Akt and FAK inhibitors” (Eur J Med Chem, 2018):
Calls of active or inactive are those of the source. No cut-off for these calls is given here.

How the values were obtained:
C6 [1] = assay: Induction of mitochondrial membrane potential loss in rat C6 cells assessed as intact mitochondrial membrane potential at IC50 measured after 24 hrs by JC-1 staining based flow cytometric analysis (reference value: 80%); assay type: functional
C6 [2] = assay: Induction of apoptotic morphological alterations in rat C6 cells assessed as rounding of cells at IC50 after 24 hrs by transmission electron microscopy; assay type: functional, cell-based
Outline: (§1)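 Cells were fixed in 2.5% glutaraldehyde in 0.1 M PBS pH 7.4 and held overnight at 4 °C, then agar-embedded and post-fixed in 2% osmium tetroxide. They were dehydrated through graded ethanol, embedded in EPON 812, ultrathin-sectioned and examined by transmission electron microscopy.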

C6 [3] = assay: Induction of apoptotic morphological alterations in rat C6 cells assessed as disruption of cellular organization at IC50 after 24 hrs by transmission electron microscopy; assay type: functional, cell-based; outline: as §1
A549 [4] = assay: Induction of apoptosis in human A549 cells assessed as early/late apoptotic cells at IC50 after 24 hrs by Annexin V-FITC/PI staining based flow cytometry (reference value: 7.1%); assay type: functional
A549 [5] = assay: Induction of apoptosis in human A549 cells assessed as caspase-3 positive cell level at IC50 after 24 hrs by FITC-A labeled flow cytometry (reference value: 2.1%); assay type: functional
A549 [6] = assay: Induction of apoptotic morphological alterations in human A549 cells assessed as increase in large vacuoles in cytoplasm containing degraded cellular material at IC50 after 24 hrs by transmission electron microscopy; assay type: functional, cell-based; outline: as §1
C6 [7] = assay: Induction of apoptotic morphological alterations in rat C6 cells assessed as organellar membrane damage at IC50 after 24 hrs by transmission electron microscopy; assay type: functional, cell-based; outline: as §1
C6 [8] = assay: Induction of apoptosis in rat C6 cells assessed as caspase-3 positive cell level at IC50 after 24 hrs by FITC-A labeled flow cytometry (reference value: 4.8%); assay type: functional
[9] = biological target: RAC-alpha serine/threonine-protein kinase (Rattus norvegicus, UniProt P47196); assay: Inhibition of Akt in rat C6 cells after 24 hrs by ELISA; assay type: cell-based
Chain of RAC-alpha serine/threonine-protein kinase (Rattus norvegicus, UniProt P47196) (P47196 whole entry): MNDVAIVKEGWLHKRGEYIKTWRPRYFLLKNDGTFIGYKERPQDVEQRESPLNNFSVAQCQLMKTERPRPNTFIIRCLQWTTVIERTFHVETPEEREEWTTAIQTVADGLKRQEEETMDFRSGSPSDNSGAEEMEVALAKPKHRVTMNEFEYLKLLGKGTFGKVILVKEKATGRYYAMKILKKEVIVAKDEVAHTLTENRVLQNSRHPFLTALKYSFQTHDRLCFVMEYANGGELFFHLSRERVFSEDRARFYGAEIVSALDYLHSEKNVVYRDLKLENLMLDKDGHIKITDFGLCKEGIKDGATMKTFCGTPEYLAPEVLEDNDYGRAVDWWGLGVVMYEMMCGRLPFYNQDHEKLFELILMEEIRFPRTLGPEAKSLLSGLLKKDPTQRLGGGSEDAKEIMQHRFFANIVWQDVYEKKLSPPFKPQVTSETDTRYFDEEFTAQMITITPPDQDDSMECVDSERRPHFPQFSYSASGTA
Outline: (§2)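 In-cell colorimetric ELISA: 10,000 cells/well were treated 24 h, then fixed in 4% formaldehyde for 15 min, permeabilised, quenched and blocked. Primary antibody ran overnight at 4 °C, then HRP conjugate for 30 min, then TMB; absorbance was read at 450 nm. Wells were in triplicate and blank-subtracted. Activity is relative to untreated cells; IC50 came from graphs of three concentrations.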

C6 [10] = assay: Cytotoxicity against rat C6 cells assessed as decrease in cell viability after 24 hrs by MTT assay; assay type: functional, cell-based; conditions: C6, 24 h
Outline: (§3)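 Viability was read as cellular MTT reduction. Cisplatin and GSK690693 were run as reference controls. IC50 values were derived for each cell line.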

A549 [11] = assay: Induction of apoptotic morphological alterations in human A549 cells assessed as cell shrinkage at IC50 after 24 hrs by transmission electron microscopy; assay type: functional, cell-based; outline: as §1
A549 [12] = assay: Induction of mitochondrial membrane potential loss in human A549 cells at IC50 measured after 24 hrs by JC-1 staining based flow cytometric analysis (reference value: 9.8%); assay type: functional
A549 [13] = assay: Induction of apoptotic morphological alterations in human A549 cells assessed as membrane damage at IC50 after 24 hrs by transmission electron microscopy; assay type: functional, cell-based; outline: as §1
[14] = biological target: RAC-alpha serine/threonine-protein kinase (Homo sapiens, UniProt P31749); assay: Inhibition of Akt in human A549 cells after 24 hrs by ELISA; assay type: cell-based; outline: as §2
Chain of RAC-alpha serine/threonine-protein kinase (Homo sapiens, UniProt P31749) (P31749 whole entry): as the sequence (P47196 whole entry) above, with N2S, E46D, S50A, R112K, T117E, A137S, T389K, N410G, D415H counted along it

C6 [15] = assay: Induction of apoptotic morphological alterations in rat C6 cells assessed as DNA condensation at IC50 after 24 hrs by transmission electron microscopy; assay type: functional, cell-based; outline: as §1
NIH3T3 = assay: Cytotoxicity against mouse NIH/3T3 cells assessed as decrease in cell viability after 24 hrs by MTT assay; assay type: cell-based; conditions: NIH3T3, 24 h; outline: as §3
C6 [16] = assay: Induction of mitochondrial membrane potential loss in rat C6 cells at IC50 measured after 24 hrs by JC-1 staining based flow cytometric analysis (reference value: 19.9%); assay type: functional
C6 [17] = assay: Induction of apoptosis in rat C6 cells assessed as early/late apoptotic cells at IC50 after 24 hrs by Annexin V-FITC/PI staining based flow cytometry (reference value: 8%); assay type: functional
C6 [18] = assay: Induction of apoptotic morphological alterations in rat C6 cells assessed as membrane damage at IC50 after 24 hrs by transmission electron microscopy; assay type: functional, cell-based; outline: as §1
[19] = Selectivity index, ratio of IC50 for mouse NIH/3T3 cells to IC50 for human A549 cells; assay type: toxicity; conditions: NIH/3T3 cells versus A549 cells, read-out: Ratio IC50
Outline: (§4)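 Selectivity index = IC50 for NIH/3T3 normal fibroblasts / IC50 for the cancer line (A549 or C6). […] An IC50 above 403.00 was taken as 403.00.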

A549 [20] = assay: Induction of mitochondrial membrane potential loss in human A549 cells assessed as intact mitochondrial membrane potential at IC50 measured after 24 hrs by JC-1 staining based flow cytometric analysis (reference value: 90.4%); assay type: functional
A549 [21] = assay: Induction of apoptosis in human A549 cells assessed as viable cells at IC50 after 24 hrs by Annexin V-FITC/PI staining based flow cytometry (reference value: 89%); assay type: functional
A549 [22] = assay: Induction of apoptosis in human A549 cells assessed as caspase-3 negative cell level at IC50 after 24 hrs by FITC-A labeled flow cytometry (reference value: 98.1%); assay type: functional
C6 [23] = assay: Induction of apoptotic morphological alterations in rat C6 cells assessed as chromatin condensation at IC50 after 24 hrs by transmission electron microscopy; assay type: functional, cell-based; outline: as §1
A549 [24] = assay: Cytotoxicity against human A549 cells assessed as decrease in cell viability after 24 hrs by MTT assay; assay type: functional, cell-based; conditions: A549, 24 h; outline: as §3
C6 [25] = assay: Induction of apoptotic morphological alterations in rat C6 cells assessed as large vacuoles at IC50 after 24 hrs by transmission electron microscopy; assay type: functional, cell-based; outline: as §1
C6 [26] = assay: Induction of apoptosis in rat C6 cells assessed as caspase-3 negative cell level at IC50 after 24 hrs by FITC-A labeled flow cytometry (reference value: 96.4%); assay type: functional
[27] = Selectivity index, ratio of IC50 for mouse NIH/3T3 cells to IC50 for rat C6 cells; assay type: toxicity; conditions: NIH/3T3 cells versus C6 cells, read-out: Ratio IC50; outline: as §4
C6 [28] = assay: Induction of apoptotic morphological alterations in rat C6 cells assessed as cell shrinkage at IC50 after 24 hrs by transmission electron microscopy; assay type: functional, cell-based; outline: as §1
A549 [29] = assay: Induction of apoptotic morphological alterations in human A549 cells assessed as organellar membrane damage at IC50 after 24 hrs by transmission electron microscopy; assay type: functional, cell-based; outline: as §1
A549 [30] = assay: Induction of apoptotic morphological alterations in human A549 cells assessed as nuclear fragmentation at IC50 after 24 hrs by transmission electron microscopy; assay type: functional, cell-based; outline: as §1
A549 [31] = assay: Induction of apoptotic morphological alterations in human A549 cells assessed as disruption of cellular organization at IC50 after 24 hrs by transmission electron microscopy; assay type: functional, cell-based; outline: as §1
C6 [32] = assay: Induction of apoptosis in rat C6 cells assessed as viable cells at IC50 after 24 hrs by Annexin V-FITC/PI staining based flow cytometry (reference value: 90%); assay type: functional
Focal adhesion kinase 1 = Focal adhesion kinase 1 (Rattus norvegicus, UniProt O35346); assay: Inhibition of FAK phasphorylation at Tyr397 residues in rat C6 cells after 24 hrs by ELISA; assay type: cell-based
Chain of Focal adhesion kinase 1 (O35346 whole entry): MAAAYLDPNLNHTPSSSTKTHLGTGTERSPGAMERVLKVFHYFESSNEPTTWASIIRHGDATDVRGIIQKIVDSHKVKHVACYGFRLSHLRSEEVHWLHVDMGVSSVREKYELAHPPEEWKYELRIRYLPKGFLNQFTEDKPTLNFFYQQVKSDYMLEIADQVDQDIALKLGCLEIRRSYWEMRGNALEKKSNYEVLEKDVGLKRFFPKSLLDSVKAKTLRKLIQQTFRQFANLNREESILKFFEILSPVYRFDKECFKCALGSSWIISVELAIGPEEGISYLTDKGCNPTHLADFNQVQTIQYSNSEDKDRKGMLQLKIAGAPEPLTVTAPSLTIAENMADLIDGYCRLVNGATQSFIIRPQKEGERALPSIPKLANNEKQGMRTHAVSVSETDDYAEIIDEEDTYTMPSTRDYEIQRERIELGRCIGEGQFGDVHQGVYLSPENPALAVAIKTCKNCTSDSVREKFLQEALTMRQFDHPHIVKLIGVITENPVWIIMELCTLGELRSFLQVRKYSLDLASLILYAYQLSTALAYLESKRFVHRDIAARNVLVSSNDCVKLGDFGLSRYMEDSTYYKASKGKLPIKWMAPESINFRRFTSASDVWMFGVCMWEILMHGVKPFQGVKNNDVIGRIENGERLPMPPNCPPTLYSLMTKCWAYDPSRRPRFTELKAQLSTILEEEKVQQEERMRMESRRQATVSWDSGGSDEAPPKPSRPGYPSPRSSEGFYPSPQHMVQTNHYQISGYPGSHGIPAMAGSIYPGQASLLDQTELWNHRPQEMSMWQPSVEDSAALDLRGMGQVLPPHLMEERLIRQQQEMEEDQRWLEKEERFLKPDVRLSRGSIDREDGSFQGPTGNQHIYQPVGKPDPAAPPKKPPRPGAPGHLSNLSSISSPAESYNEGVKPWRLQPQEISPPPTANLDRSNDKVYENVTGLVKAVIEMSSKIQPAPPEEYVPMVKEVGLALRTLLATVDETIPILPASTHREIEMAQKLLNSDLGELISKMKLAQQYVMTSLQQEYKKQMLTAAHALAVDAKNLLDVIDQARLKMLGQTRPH
Outline: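 Cell-based colorimetric ELISA in C6 cells treated 24 h: cells were fixed in 4% formaldehyde for 20 min, quenched, and blocked for 1 h. Anti-FAK pTyr397, anti-FAK and anti-GAPDH primaries ran overnight at 4 °C, then HRP secondaries for 1.5 h and substrate for 30 min. OD450 was read in duplicate wells; pFAK was normalised to GAPDH. IC50 came from graphs of three concentrations.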

A549 [33] = assay: Induction of apoptotic morphological alterations in human A549 cells assessed as rounding of cells at IC50 after 24 hrs by transmission electron microscopy; assay type: functional, cell-based; outline: as §1
A549 [34] = assay: Induction of apoptotic morphological alterations in human A549 cells assessed as DNA condensation at IC50 after 24 hrs by transmission electron microscopy; assay type: functional, cell-based; outline: as §1

For COc1ccc2nc(NC(=O)CSc3nnc(COc4ccc5c(c4)CCCC5)o3)sc2c1, the Activity (C6 [1]) was 24.4%, the Activity (C6 [2]) was “Active” and the Activity (C6 [3]) was “Active”. The Activity (A549 [4]) was 12.2%, the Activity (A549 [5]) was 25% and the Activity (A549 [6]) was “Active”. The Activity (C6 [7]) was “Active”, the Activity (C6 [8]) was 33.9% and the IC50 [9] was 2.6 µM. The IC50 (C6 [10]) was 4.63 µM, the Activity (A549 [11]) was “Active” and the Activity (A549 [12]) was 27.9%. The Activity (A549 [13]) was “Active”, the IC50 [14] was 27.5 µM and the Activity (C6 [15]) was “Active”. For the same molecule, the IC50 (NIH3T3) was 94.3 µM, the Activity (C6 [16]) was 74.4% and the Activity (C6 [17]) was 5%. For the same molecule, the Activity (C6 [18]) was “Active”, the selectivity ratio [19] was 2.4 and the Activity (A549 [20]) was 69.8%. The Activity (A549 [21]) was 71.7%, the Activity (A549 [22]) was 76.4% and the Activity (C6 [23]) was “Active”. The IC50 (A549 [24]) was 39.3 µM, the Activity (C6 [25]) was “Active” and the Activity (C6 [26]) was 69.8%. The selectivity ratio [27] was 20.4, the Activity (C6 [28]) was “Active” and the Activity (A549 [29]) was “Active”. For the same molecule, the Activity (A549 [30]) was “Active”, the Activity (A549 [31]) was “Active” and the Activity (C6 [32]) was 92.3%. For the same molecule, the IC50 (Focal adhesion kinase 1) was 19.5 µM, the Activity (A549 [33]) was “Active” and the Activity (A549 [34]) was “Active”.
